Experiment [1] has as its system CEM-SS. In words: Inhibitory concentration for cytopathicity of HIV-1 in CEM-SS cells. It counts as functional, cell-based. Particulars: Homo sapiens; call rule not given here. In outline: (§1)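 XTT cytoprotection assay in CEM-SS cells infected with HIV-1 RF, with uninfected cultures for cytotoxicity, in presence of fetal calf serum. Data as percent of uninfected drug-free control. EC50 is 50% protection from cytopathicity; CC50 is 50% cell death in uninfected cells; TI = CC50/EC50. Triplicates on each of two sister plates, plate EC50s averaged. Confirmed by supernatant RT and p24.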
In general terms: Protection from cytopathic effect is a common read-out in antiviral testing.

A short description of experiment [2]: The compound is evaluated for the therapeutic index, which is the CC50 divided by the EC50. In kind it is functional. Summed up: as §1
Experiment [3] addresses T1, Human immunodeficiency virus type 1 integrase (Human immunodeficiency virus 1, UniProt Q7ZJM1). In words: The compound is evaluated for the inhibitory against HIV -1 integrase. NI refers to no inhibition.
The target of experiment [4] is T2, Human immunodeficiency virus type 1 reverse transcriptase (Human immunodeficiency virus 1, UniProt Q72547). In words: Inhibitory activity against human immunodeficiency virus (HIV) - 1 reverse transcriptase with rCdG as the template primer. In outline: (§2)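 Reactions stopped with ice-cold 10% trichloroacetate, filtered through GF/C membrane, washed with ethanol, radiolabel counted by Cerenkov counting. AZTTP and nevirapine as positive controls; IC50 reported.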

Experiment [5] deals with T3, Human immunodeficiency virus 1 nucleocapsid (Human immunodeficiency virus 1, UniProt Q76059). In words: Inhibition of HIV-1 Nucleocapsid protein p7 (no inhibition).
Experiment [6] concerns the target T2, Human immunodeficiency virus type 1 reverse transcriptase. In words: The compound is evaluated for the inhibitory against HIV -1 reverse transcriptase with rAdT as the template primer. Summed up: as §2
The test system of experiment [7] is CCRF-CEM. In words: The compound is evaluated for the cytotoxic concentration for the mock-infected CEM cells. It counts as functional. Particulars: Homo sapiens. In outline:
as §1

The target of experiment [8] is T4, Human immunodeficiency virus type 1 protease (Human immunodeficiency virus 1, UniProt Q72874). In words: The compound is evaluated for the inhibitory against HIV -1 protease, a 30% inhibition of HIV-1 protease was observed at a concentration of 100 uM.
Experiment [9] deals with T1, Human immunodeficiency virus type 1 integrase. In words: The compound is evaluated for the inhibitory against HIV -1 integrase. NI indicates no inhibition at 100 uM conc.
In experiment [10] the test system is CEM-SS. In words: The compound is evaluated for the activity against HIV-1 NL4-3, 4XAZT (AZT resistant) mutation in reverse transcriptase in CEM-SS cells. In kind it is functional, cell-based. Particulars: Homo sapiens. Summed up: (§3)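 NL4-3-background virus carrying RT mutations, from site-directed mutagenesis or in vitro NNRTI selection, tested in CEM-SS cells. A higher MOI was used than in the primary screening assays. The result is given as EC50 against each mutant or wild-type virus.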

The subject of experiment [11] is CCRF-CEM. In words: The compound is evaluated for the activity against cost, Y188H mutation in reverse transcriptase in CEM-CC cells. In kind it is functional, cell-based. Particulars: Homo sapiens. Summed up: (§4)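 Cytoprotection assay in CEM-CC cells against NNRTI-resistant HIV-1 isolates obtained by in vitro selection or site-directed mutagenesis, using a higher MOI than the original screening assays. EC50 determined; fold resistance relative to wild-type HIV-1 IIIB.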

A short description of experiment [12]: The compound is evaluated for the inhibitory activity against HIV-1, clade D in PBMC cells. In kind it is functional, cell-based, Homo sapiens.
The nature of experiment [13]: The compound is evaluated for the inhibitory activity against HIV-1, clade B in PBMC cells. In kind it is functional, cell-based, Homo sapiens.
Experiment [14] has as its system CEM-SS. In words: The compound is evaluated for the activity against HIV-1 NL4-3, 4XAZT/L100I (AZT resistant) mutation in reverse transcriptase in CEM-SS cells.
Experiment [15] is described as follows: The compound is evaluated for the inhibitory activity against HIV-1, clade F in PBMC cells. In kind it is functional, cell-based, Homo sapiens.
For experiment [16], the system named is CEM-SS. In words: The compound is evaluated for the activity against HIV-1 NL4-3, 4XAZT/Y181C (AZT resistant) mutation in reverse transcriptase in CEM-SS cells.
The nature of experiment [17]: The compound is evaluated for the inhibitory activity against HIV-1 ROJO, wild-type clinical isolate in PBMC cells. In kind it is functional, cell-based, Homo sapiens.
Experiment [18] can be described thus: The compound is evaluated for the inhibitory activity against HIV-1, clade E in PBMC cells. In kind it is functional, cell-based, Homo sapiens.
Experiment [19] concerns CCRF-CEM. In words: The compound is evaluated for the activity against calo ( calanolide resistant), T139I mutation in reverse transcriptase in CEM-CC cells. In kind it is functional, cell-based. As to conditions: Homo sapiens. Summed up:
as §4

For experiment [20], the system named is CEM-SS. In words: The compound is evaluated for the activity against HIV-1 NL4-3, K103N mutation in reverse transcriptase in CEM-SS cells.
The target in experiment [21] is T3, Human immunodeficiency virus 1 nucleocapsid. In words: Inhibition of HIV-1 Nucleocapsid protein p7 (no inhibition at 25 uM).
In experiment [22] the test system is CCRF-CEM. In words: The compound is evaluated for the activity against 129/cost (costatolide resistant), V108I mutation in reverse transcriptase in CEM-CC cells. Particulars: Homo sapiens, in the assay text read “K103N” for “V108I”. It counts as functional, cell-based. In outline:
as §4

Experiment [23] relates to CEM-SS. In words: The compound is evaluated for the inhibitory activity against HIV-1 RF, wild-type laboratory adapted strain in CEM-SS. Particulars: Homo sapiens. It counts as functional, cell-based. Summed up: (§5)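 XTT cytoprotection assay in CEM-SS cells infected with HIV-1. EC50 is the concentration giving 50% protection from viral cytopathicity, relative to the uninfected drug-free control. Triplicates were averaged on each of two sister plates, and the two plate EC50s were averaged. Results were confirmed by supernatant RT and p24 levels.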

Experiment [24] deals with CCRF-CEM. In words: The compound is evaluated for the activity against TSAO/cost (costatolide resistant), K101E mutation in reverse transcriptase in CEM-CC cells. It counts as functional, cell-based. As to conditions: Homo sapiens. Summed up:
as §4

Experiment [25] relates to CEM-SS. In words: The compound is evaluated for the inhibitory activity against HIV-1 IIIB, wild-type laboratory adapted strain in CEM-SS. As to conditions: Homo sapiens. It counts as functional, cell-based. In outline:
as §5

The subject of experiment [26] is CEM-SS. In words: The compound is evaluated for the activity against HIV-1 NL4-3, Y188C mutation in reverse transcriptase in CEM-SS cells.
Experiment [27] has as its system CEM-SS. In words: The compound is evaluated for the activity against HIV-1 NL4-3, L100I mutation in reverse transcriptase in CEM-SS cells.
Experiment [28] relates to CEM-SS. In words: The compound is evaluated for the activity against HIV-1 NL4-3, V108I mutation in reverse transcriptase in CEM-SS cells.
For experiment [29], the system named is CCRF-CEM. In words: The compound is evaluated for the activity against HEPT ((Hydroxyethoxy) methyl (phenylthio)thymine resistant), P236L mutation in reverse transcriptase in CEM-CC cells. In kind it is functional, cell-based. Particulars: Homo sapiens. Summed up: as §4
Experiment [30] relates to CEM-SS. In words: The compound is evaluated for the activity against HIV-1 NL4-3, K101E mutation in reverse transcriptase in CEM-SS cells.
The nature of experiment [31]: The compound is evaluated for the inhibitory activity against HIV-1 TEKI, wild-type clinical isolate in PBMC cells. In kind it is functional, cell-based, Homo sapiens.
Experiment [32] relates to CCRF-CEM. In words: The compound is evaluated for the activity against OC (Oxathiin carboxanilide resistant), L100I mutation in reverse transcriptase in CEM-CC cells. As to conditions: Homo sapiens. It counts as functional, cell-based. In outline:
as §4

A short description of experiment [33]: The compound is evaluated for the inhibitory activity against HIV-1, clade C in PBMC cells. It counts as functional, cell-based, Homo sapiens.
Experiment [34] deals with CCRF-CEM. In words: The compound is evaluated for the activity against DPS ( Diphenyl sulfone resistant), Y181C mutation in reverse transcriptase in CEM-CC cells. In kind it is functional, cell-based. Particulars: Homo sapiens. Summed up: as §4
For experiment [35], the target named is T4, Human immunodeficiency virus type 1 protease. In words: The compound is evaluated for the inhibitory against HIV -1 protease, a 17% inhibition of HIV-1 protease was observed at a concentration of 100 uM.
The subject of experiment [36] is CCRF-CEM. In words: The compound is evaluated for the activity against 3TC, M184I mutation in reverse transcriptase in CEM-CC cells. As to conditions: Homo sapiens. It counts as functional, cell-based.
For experiment [37], the system named is CEM-SS. In words: The compound is evaluated for the activity against HIV-1 NL4-3, wild - type mutation in reverse transcriptase in CEM-SS cells. In kind it is functional, cell-based. Particulars: Homo sapiens. In outline: as §3
Experiment [38] has as its system CEM-SS. In words: The compound is evaluated for the activity against HIV-1 NL4-3, A98G mutation in reverse transcriptase in CEM-SS cells.
For experiment [39], the system named is CEM-SS. In words: The compound is evaluated for the activity against HIV-1 NL4-3, V179D mutation in reverse transcriptase in CEM-SS cells.
The subject of experiment [40] is CCRF-CEM. In words: The compound is evaluated for the activity against HIV-1 IIIB, wild - type mutation in reverse transcriptase in CEM-CC cells. It counts as functional, cell-based. As to conditions: Homo sapiens. Summed up: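 Resistant-virus panel in CEM-CC cells. Mutant isolates came from in vitro selection under various NNRTIs. More virus (higher MOI) was used than in the primary screening assays. The result is given as EC50 against each RT-mutant or wild-type isolate.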

Experiment [41] can be described thus: The compound is evaluated for the inhibitory activity against HIV-1, clade A in PBMC cells. It counts as functional, cell-based, Homo sapiens.
Experiment [42] deals with CEM-SS. In words: The compound is evaluated for the activity against HIV-1 NL4-3, Y181C mutation in reverse transcriptase in CEM-SS cells.
Experiment [43] concerns CEM-SS. In words: The compound is evaluated for the activity against HIV-1 NL4-3, V106A mutation in reverse transcriptase in CEM-SS cells.
For experiment [44], the system named is CCRF-CEM. In words: The compound is evaluated for the activity against thiazol (thiazolobenzimidazole resistant), T139I mutation in reverse transcriptase in CEM-CC cells. It counts as functional, cell-based. Particulars: Homo sapiens, in the assay text read “V108I” for “T139I”. Summed up: as §4
Experiment [45] deals with CEM-SS. In words: The compound is evaluated for the activity against HIV-1 NL4-3, L74V mutation in reverse transcriptase in CEM-SS cells.
The species entered for experiment [46] is Homo sapiens. In words: The compound is evaluated for the inhibitory activity against HIV-1 Ba-L, monocyte-tropic in Mono/Mac cells. In kind it is functional, cell-based.

As a reminder, the EC50 is the concentration giving half of the maximal effect. One may read the IC50 as the concentration at which inhibition is half-maximal. Read a high IC50 as a need for much substance. The term CC50 denotes the concentration that lowers cell viability or growth by half. As to `COC(=O)c1cc(C(=CCCN=[N+]=[N-])c2cc(Cl)c(OC)c(C(=O)OC)c2)cc(Cl)c1OC`, the EC50 in [1] was 0.27 µM. This molecule also came in with a TI in experiment [2] of 155. The IC50 entry in experiment [3] is “No inhibition”; in [4], 2 µM; in [5] it was “Not Active”; in experiment [6], 9.9 µM; in experiment [8], over 100 µM. Also, the midpoint of cytotoxicity in experiment [7], the CC50, lay at 41.8 µM.
Consider `COC(=O)CCCC=C(c1cc(Cl)c(OC)c(C(=O)OC)c1)c1cc(Cl)c(OC)c(C(=O)OC)c1`, for which the IC50 entry was “No inhibition” in experiment [9], “No inhibition” in experiment [21] and over 100 µM in experiment [35]. Moreover, the 50% effective concentration (EC50) in experiment [10] was 0.9 µM; in [11], over 50 µM; in experiment [12], 1.02 µM; in experiment [13], 0.43 µM; in [14], 0.27 µM; in experiment [15], 1.7 µM. Besides, the EC50 in experiment [16] was over 50 µM; in experiment [17] it was 2.28 µM; in experiment [18] it was 0.4 µM; in experiment [19] it was 15 µM; in experiment [20], over 50 µM; in experiment [22], 10.8 µM. Moreover, the EC50 was 0.91 µM in [23]; 11.9 µM in experiment [24]; 0.16 µM in [25]; 10.8 µM in [26]; under 0.16 µM in experiment [27]; 12 µM in [28]. In addition, the concentration for a half-maximal effect (EC50) in [29] is 8.08 µM; in experiment [30] it was 3.05 µM; in experiment [31] it was 2.2 µM; in experiment [32] it was 0.94 µM; in [33], 1.04 µM; in experiment [34], over 50 µM. In addition, the EC50 amounted to 1.08 µM in experiment [36]; 1.78 µM in [37]; 0.84 µM in experiment [38]; 50 µM in experiment [39]; 0.39 µM in experiment [40]; 1.09 µM in experiment [41]. The EC50 is over 50 µM in experiment [42]; 12.7 µM in experiment [43]; over 50 µM in experiment [44]; 2.23 µM in experiment [45]; 0.36 µM in experiment [46]. Besides, the midpoint of cytotoxicity in experiment [7], the CC50, lay at 31.6 µM.

For the origin of these results see ChEMBL document CHEMBL1131244, “New alkenyldiarylmethanes with enhanced potencies as anti-HIV agents which act as non-nucleoside reverse transcriptase inhibitors” (J Med Chem, 1998).
